Measured values pooled from the literature.
Compare with care: the assays were run in different laboratories.
Target: Bone morphogenetic protein receptor type-1A (BMPR1A, Homo sapiens, UniProt P36894)

SMILES | read-out | mode | method | tested at | measurement | value
CC(C)(C)c1nc2c(s1)c1nc(N)ncc1c1ccc(NS(=O)(=O)c3c(F)cccc3F)c(F)c12 | enzyme activity | inhibitor | radiometric | 1 µM | remaining activity | 96%
Cc1sc(C(=O)NC2COC2)cc1-n1cc(NC(=O)Nc2c(F)cccc2Cl)cn1 | enzyme activity | inhibitor | – | 10 µM | remaining activity | 92.5%
Nc1ncnc2occ(-c3ccc(NC(=O)Nc4cc(C(F)(F)F)ccc4F)cc3)c12 | cell-free assay | – | – | 20 µM | remaining signal | 100%
O=C(Nc1cnn(-c2csc(C(=O)NC3COC3)c2)c1)Nc1ccccc1Cl | enzyme activity | inhibitor | – | 5 µM | remaining activity | 105%
CC(C)(C)c1nc(-c2cccc(NS(=O)(=O)c3c(F)cccc3F)c2F)c(-c2ccnc(N)n2)s1 | enzyme activity | inhibitor | radiometric | 1 µM | remaining activity | 48%
Cc1noc([C@H]2C[C@@H](c3ccc(C(F)(F)F)cc3)CN(C(=O)N3CCS(=O)(=O)C3)C2)n1 | binding | – | competition with immobilised ligand | 1 µM | remaining binding | 100%
Cc1ccc(C(=O)Nc2ccc(CN3CCN(C)CC3)c(C(F)(F)F)c2)cc1C#Cc1cnc2cccnn12 | enzyme activity | – | – | 23.5 nM | remaining activity | 97%
Nc1cnc(N2CCc3cc(S(=O)(=O)Nc4c(F)cc(Cl)cc4F)cc(N4CCCC4=O)c32)nc1 | cell-free assay | – | competition with immobilised ligand | 1 µM | remaining binding | 91%
CCOc1cc(-c2nncn2C)ccc1Nc1ncc2cc(C)nc(NCC(C)(C)C)c2n1 | cell-free assay | – | TR-FRET | 1 µM | inhibition | ≤ 15%
